Measured values from paper PMC10692477 (Acta Pharmaceutica Sinica. B, 2023).
“And” between values parts separate entries of the source, which are not always exact repeats. Identical values can stand only once. Blank lines part the entries; values can stand above or below the molecule they belong to.

How the values were obtained:
BaF3/TEL-AXL cells = assay: BaF3/TEL-AXL cell viability; format: cell-based; settings: 48 h, read-out: IC50 Cell viability
AXL kinase = biological target: T1, AXL kinase (Homo sapiens, UniProt P30530); assay: AXL kinase inhibition, ELISA; format: biochemical; settings: IC50 AXL kinase, ELISA; mean ± SD of two independent experiments
T1 sequence (P30530 26-894): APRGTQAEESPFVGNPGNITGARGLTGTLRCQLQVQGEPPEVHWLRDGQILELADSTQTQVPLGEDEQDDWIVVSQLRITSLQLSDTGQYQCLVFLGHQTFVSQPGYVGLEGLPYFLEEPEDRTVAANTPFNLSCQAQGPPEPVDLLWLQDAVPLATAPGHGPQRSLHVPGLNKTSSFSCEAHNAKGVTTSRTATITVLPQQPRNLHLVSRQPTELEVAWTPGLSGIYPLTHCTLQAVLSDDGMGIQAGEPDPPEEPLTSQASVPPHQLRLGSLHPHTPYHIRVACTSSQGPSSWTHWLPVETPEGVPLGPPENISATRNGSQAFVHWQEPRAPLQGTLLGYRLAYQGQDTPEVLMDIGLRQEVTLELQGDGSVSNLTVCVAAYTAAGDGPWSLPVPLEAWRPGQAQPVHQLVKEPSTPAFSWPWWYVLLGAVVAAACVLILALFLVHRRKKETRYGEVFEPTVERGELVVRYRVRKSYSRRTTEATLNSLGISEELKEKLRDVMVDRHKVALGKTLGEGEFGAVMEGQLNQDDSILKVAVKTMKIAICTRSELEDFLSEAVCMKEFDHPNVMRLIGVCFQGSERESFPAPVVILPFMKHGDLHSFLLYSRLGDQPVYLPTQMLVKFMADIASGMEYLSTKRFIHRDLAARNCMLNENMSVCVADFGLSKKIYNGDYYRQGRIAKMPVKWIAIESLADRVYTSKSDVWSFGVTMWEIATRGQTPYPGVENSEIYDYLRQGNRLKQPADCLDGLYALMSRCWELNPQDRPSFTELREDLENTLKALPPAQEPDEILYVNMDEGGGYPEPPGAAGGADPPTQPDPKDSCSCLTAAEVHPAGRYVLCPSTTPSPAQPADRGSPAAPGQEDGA

NCI-H1299 cells [1] = assay: NCI-H1299 cell wound healing assay; format: cell-based; settings: NCI-H1299, GAS6 500 ng/mL, 24 h
Summary of the method: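 NCI-H1299 monolayers were scratched, then given GAS6 500 ng/mL alone or with graded concentrations of the test compound for 24 h. Wound closure was imaged at 0 and 24 h, in triplicate.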

NCI-H1299 cells [2] = assay: GAS6-stimulated NCI-H1299 cell migration; format: cell-based; settings: 20 nmol/L, GAS6 500 ng/mL, 24 h
Summary of the method: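 NCI-H1299 cells (1.5 × 10^5 per well) in serum-free medium were placed in Transwell inserts with 8 μm pores. The lower chamber held serum-free medium with GAS6 500 ng/mL, and the test compound was added to both sides of the membrane. After 24 h, non-migrated cells were swabbed off. Migrated cells were fixed in 90% ethanol for 1 h, stained with 0.1% crystal violet for 15 min at room temperature, and imaged by microscopy.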

NCI-H1299 cells [3] = assay: NCI-H1299 cell viability under GAS6; format: cell-based; settings: same conditions as cell motility; GAS6 500 ng/mL, 24 h
Summary of the method: (§1)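 NCI-H1299 or SNU449 cells were seeded at low density in growth medium and incubated overnight. They were then stimulated with GAS6 500 ng/mL and treated with graded concentrations of the test compound for 24 h. Viability was read by CCK-8.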

E-cadherin expression = E-cadherin expression in GAS6-stimulated NCI-H1299 cells, immunoblotting; format: cell-based; settings: NCI-H1299, GAS6 500 ng/mL, 48 h
SNU449 cells [4] = assay: GAS6-stimulated SNU449 cell invasion; format: cell-based; settings: 20 nmol/L, GAS6 500 ng/mL, 24 h
Summary of the method: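 SNU449 cells were seeded in top chambers with matrigel-coated membrane inserts. The lower chamber held serum-free medium with GAS6 500 ng/mL, and the test compound was added to both sides. After 24 h, non-invading cells were removed. Invaded cells were fixed in 90% ethanol for 1 h, stained with 0.1% crystal violet for 15 min at room temperature, and imaged.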

AXL signaling pathway [5] = assay: GAS6-stimulated AXL signaling in NCI-H1299 cells, Western blot; format: cell-based; settings: NCI-H1299, 1 h treatment, GAS6 500 ng/mL 15 min
Summary of the method: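 NCI-H1299 cells in exponential growth were serum-deprived for 24 h, then given the test compound for 1 h and stimulated with GAS6 500 ng/mL for 15 min. Lysis was in 1× SDS sample buffer, followed by 10% SDS-PAGE and nitrocellulose transfer.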

EBC-1 cells = assay: EBC-1 cell viability; format: cell-based; settings: Homo sapiens, EBC-1, 72 h, read-out: IC50 viability of EBC-1 cells
Summary of the method: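 EBC-1 cells were seeded at low density in growth medium and incubated overnight. They were then treated with graded concentrations of the test compound for 72 h. Viability was read by CCK-8, and IC50 was obtained by four-parameter concentration–response curve fitting.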

[6] = Pharmacokinetics in ICR mice; format: in vivo; settings: mouse, serum
AXL signaling pathway [7] = assay: AXL signaling in BaF3/TEL-AXL cells, Western blot; format: cell-based; settings: 1 h
Summary of the method: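 BaF3/TEL-AXL cells in exponential growth were exposed to the test compound at the indicated concentrations for 1 h. Cells were lysed in 1× SDS sample buffer, run on 10% SDS-PAGE and transferred to nitrocellulose.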

c-Met kinase = c-Met kinase (Homo sapiens, UniProt P08581); assay: c-Met kinase inhibition, ELISA; format: biochemical
Chain of c-Met kinase (P08581 25-1390): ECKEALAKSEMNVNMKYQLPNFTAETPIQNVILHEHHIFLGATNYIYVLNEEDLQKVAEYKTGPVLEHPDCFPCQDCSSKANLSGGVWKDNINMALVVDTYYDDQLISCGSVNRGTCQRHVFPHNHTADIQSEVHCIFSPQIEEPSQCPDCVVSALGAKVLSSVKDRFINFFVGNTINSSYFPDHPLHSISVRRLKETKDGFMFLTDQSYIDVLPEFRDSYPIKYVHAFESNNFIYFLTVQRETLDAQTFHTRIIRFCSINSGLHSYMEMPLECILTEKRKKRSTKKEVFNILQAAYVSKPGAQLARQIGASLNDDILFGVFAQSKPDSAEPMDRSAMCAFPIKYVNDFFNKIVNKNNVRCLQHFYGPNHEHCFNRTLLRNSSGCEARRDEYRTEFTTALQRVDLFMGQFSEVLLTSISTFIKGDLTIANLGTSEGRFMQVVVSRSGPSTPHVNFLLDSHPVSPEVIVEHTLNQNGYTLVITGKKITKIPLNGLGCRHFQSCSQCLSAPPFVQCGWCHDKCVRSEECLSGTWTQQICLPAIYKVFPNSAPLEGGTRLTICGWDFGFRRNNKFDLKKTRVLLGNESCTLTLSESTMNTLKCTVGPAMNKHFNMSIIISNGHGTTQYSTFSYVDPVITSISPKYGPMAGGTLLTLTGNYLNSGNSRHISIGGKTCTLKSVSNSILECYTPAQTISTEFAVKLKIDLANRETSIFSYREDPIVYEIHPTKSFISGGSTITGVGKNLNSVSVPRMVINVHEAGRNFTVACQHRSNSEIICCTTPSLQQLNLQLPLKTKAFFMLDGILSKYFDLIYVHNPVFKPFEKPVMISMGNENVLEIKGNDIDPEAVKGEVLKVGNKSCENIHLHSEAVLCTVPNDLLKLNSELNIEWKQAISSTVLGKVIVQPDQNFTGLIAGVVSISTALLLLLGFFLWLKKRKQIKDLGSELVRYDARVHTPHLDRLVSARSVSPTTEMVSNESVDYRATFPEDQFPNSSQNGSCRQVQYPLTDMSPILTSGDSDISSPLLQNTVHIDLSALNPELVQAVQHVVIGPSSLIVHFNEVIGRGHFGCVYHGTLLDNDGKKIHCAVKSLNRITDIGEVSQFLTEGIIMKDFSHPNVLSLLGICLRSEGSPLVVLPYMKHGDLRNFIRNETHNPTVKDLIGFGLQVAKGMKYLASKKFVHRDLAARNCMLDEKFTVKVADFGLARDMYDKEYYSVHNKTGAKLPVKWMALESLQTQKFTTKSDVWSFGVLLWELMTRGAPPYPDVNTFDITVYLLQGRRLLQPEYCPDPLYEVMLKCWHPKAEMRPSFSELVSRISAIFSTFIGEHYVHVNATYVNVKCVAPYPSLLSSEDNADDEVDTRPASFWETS
Summary of the method: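 c-Met inhibition was measured by an ELISA-based kinase assay following a previously reported method. IC50 values were calculated from inhibition curves with a modified 4-parameter logistic model, from at least two separate experiments.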

other 55 tested kinases = assay: Kinase selectivity panel of 62 kinases; format: biochemical, human; settings: 100 nmol/L
AXL phosphorylation = assay: Intratumoral AXL phosphorylation, immunoblotting of tumor tissues; format: in vivo, nude mice; settings: tumor tissues 1 h after last dosage; 4 and 20 mg/kg groups
SNU449 cells [8] = assay: SNU449 cell viability under GAS6; format: cell-based; settings: same conditions as cell motility; GAS6 500 ng/mL, 24 h
Summary of the method: as §1

[9] = tested on: BaF3/TEL-AXL mouse xenograft; assay: BaF3/TEL-AXL cell-derived mouse xenograft model

IC50 (BaF3/TEL-AXL cells): 3630 ± 494 nM
IC50 (AXL kinase): 6.6 ± 2.9 nM
Structure (SMILES): COc1cc2ncnc(Oc3ccc(NC(=O)c4c5n(n(-c6cc(F)ccc6F)c4=O)CCCC5)cc3Cl)c2cc1OC [Compound 36]

IC50 (BaF3/TEL-AXL cells): 7.8 ± 0.7 nM
Structure (SMILES): COc1cc2ncnc(Oc3ccc(NC(=O)c4c5n(n(-c6cc(F)ccc6F)c4=O)CCCC5)cc3)c2cc1OC [Compound 50]

IC50 (BaF3/TEL-AXL cells): 3.3 ± 1.4 nM
IC50 (AXL kinase): 16.8 ± 3.5 nM
Structure (SMILES): COc1cc2ncnc(Oc3ccc(NC(=O)c4c5n(n(-c6ccccc6)c4=O)CCCC5)nc3)c2cc1OC [Compound 51]

IC50 (BaF3/TEL-AXL cells): 1 ± 0.2 nM
IC50 (AXL kinase): 4 ± 0.4 nM
Structure (SMILES): COc1cc2nccc(Oc3ccc(NC(=O)c4c5n(n(-c6ccccc6)c4=O)CCCC5)cc3)c2cc1OC [Compound 56]

IC50 (BaF3/TEL-AXL cells): < 0.1 nM
Structure (SMILES): COc1cc2nccc(Oc3ccc(NC(=O)c4c5n(n(-c6ccccc6)c4=O)CCCC5)cc3F)c2cc1OC [Compound 57]

IC50 (BaF3/TEL-AXL cells): 1.5 ± 0.4 nM
AUC(0-inf) ([6]; iv, 5 mg/kg): 21600 ng·h/mL
AUC(0-t) ([6]; iv, 5 mg/kg): 20500 ng·h/mL
clearance ([6]; iv, 5 mg/kg): 3.86 mL/min/kg
half-life ([6]; iv, 5 mg/kg): 1.67 h
AUC(0-inf) ([6]; po, 10 mg/kg): 14900 ng·h/mL
AUC(0-t) ([6]; po, 10 mg/kg): 14800 ng·h/mL
Cmax ([6]; po, 10 mg/kg): 2300 ng/mL
Tmax ([6]; po, 10 mg/kg): 1 h
bioavailability ([6]; po, 10 mg/kg): 36.1%
half-life ([6]; po, 10 mg/kg): 2.94 h
IC50 (c-Met kinase): 17.3 nM
Inhibition rate, other 55 tested kinases (other 55 tested kinases): less than 50%
IC50 (AXL kinase): 3.5 ± 0.8 nM
Structure (SMILES): COc1cc2nccc(Oc3ccc(NC(=O)c4c5n(n(-c6ccc(F)cc6)c4=O)CCCC5)cc3)c2cc1OC [Compound 59]
GAS6-accelerated wound healing (NCI-H1299 cells [1]): obviously inhibited
NCI-H1299 cell migration (NCI-H1299 cells [2]): significant reduction
cell viability of NCI-H1299 cells (NCI-H1299 cells [3]): no significant inhibitory effects
GAS6-induced downregulation of E-cadherin expression (E-cadherin expression): significantly reversed
SNU449 cell invasion (SNU449 cells [4]): significant inhibition
p-AKT level (AXL signaling pathway [5]): significantly inhibited
p-ERK (AXL signaling pathway [5]): marginally inhibited
p-STAT3 level (AXL signaling pathway [5]): significantly inhibited
phosphorylation of AXL induced by GAS6 (AXL signaling pathway [5]): significantly inhibited
IC50 (EBC-1 cells): 535 nM
p-ERK (AXL signaling pathway [7]): a bit weaker inhibtion
phosphorylation of AKT (AXL signaling pathway [7]): dose-dependently inhibited
phosphorylation of AXL (AXL signaling pathway [7]): dose-dependently inhibited
phosphorylation of STAT3 (AXL signaling pathway [7]): dose-dependently inhibited
intratumoral AXL phosphorylation (p-AXL) (AXL phosphorylation): robust inhibitions
cell viability of SNU449 cells (SNU449 cells [8]): no significant inhibitory effects
TGI ([9]; 20 mg/kg po qd, 7 consecutive days): 89.4%
body weight of tumor-bearing mice during the treatment ([9]; 4 and 20 mg/kg po qd): no significant body weight loss

IC50 (BaF3/TEL-AXL cells): < 0.2 nM
IC50 (AXL kinase): < 10 nM and 1.2 nM
Structure (SMILES): COc1cc2nccc(Oc3ccc(NC(=O)c4c5n(n(-c6cc(F)ccc6F)c4=O)CCCC5)cc3)c2cc1OC [Compound 60]

IC50 (BaF3/TEL-AXL cells): < 0.2 nM
IC50 (AXL kinase): < 10 nM and 0.7 nM
Structure (SMILES): COc1cc2nccc(Oc3ccc(NC(=O)c4c5n(n(-c6cc(F)ccc6Cl)c4=O)CCCC5)cc3)c2cc1OC [Compound 61]

IC50 (BaF3/TEL-AXL cells): 0.7 ± 0.3 nM
IC50 (AXL kinase): < 10 nM and 6.1 nM
Structure (SMILES): COc1cc2nccc(Oc3ccc(NC(=O)c4c5n(n(-c6ccc(F)cc6F)c4=O)CCCC5)cc3)c2cc1OC [Compound 62]

IC50 (BaF3/TEL-AXL cells): < 0.2 nM
IC50 (AXL kinase): < 10 nM and 2.3 nM
Structure (SMILES): COc1cc2nccc(Oc3ccc(NC(=O)c4c5n(n(-c6ccc(F)cc6Cl)c4=O)CCCC5)cc3)c2cc1OC [Compound 63]
